Bioassay records deposited in PubChem BioAssay by Sanford-Burnham Center for Chemical Genomics.
A selection: hits, their analogues and other compounds. The true share with any hit is near 2.5%.
SENP7 inh – blocks the human protease SENP7 | Q9BQF6 | recombinant SENP7, Z-RLRGG-aminoluciferin luminescence, 40 min | inhibition, % at 5 µM | 330,000 tested, 1.5% active;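 active = inhibition above about 50% at the single test dose, limit read from the data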
Target sequence (Q9BQF6 706-1050 limits assumed): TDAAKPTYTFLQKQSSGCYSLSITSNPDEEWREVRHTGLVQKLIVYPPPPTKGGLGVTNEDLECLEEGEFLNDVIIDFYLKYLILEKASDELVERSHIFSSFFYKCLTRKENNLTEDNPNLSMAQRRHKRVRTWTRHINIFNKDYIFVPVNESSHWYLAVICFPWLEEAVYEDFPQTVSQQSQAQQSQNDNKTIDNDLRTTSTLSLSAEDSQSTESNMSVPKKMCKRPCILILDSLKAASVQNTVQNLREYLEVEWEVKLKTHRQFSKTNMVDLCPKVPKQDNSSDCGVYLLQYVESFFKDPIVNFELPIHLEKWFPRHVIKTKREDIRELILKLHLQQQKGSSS
SENP1 FRET inh – blocks the human SENP1 SUMO protease catalytic domain; Q9P0U3; 360,000 tested, 0.21% active; inhibition, % at 10 µM; recombinant SENP1 catalytic domain, CyPet-SUMO1-YPet FRET cleavage; AID 624204;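 active = inhibition at least 30% at 10 µM, raw YFP signal under a set limit, fluorescence ratio 0.5 to 1.5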
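Assay system – human recombinant His6-tagged SENP1 catalytic domain enzyme · Input – SENP1 enzyme, 20 pM final · Buffer or medium – Tris pH 8 buffer plus EDTA, NaCl, BME, BSA, NP40, catalase · Schedule – 50 min reaction at room temperature · Technique – FRET read of cyan and yellow fluorescence · Control set – no-enzyme wells low, DMSO-plus-enzyme wells high control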
SENP8 block-1 – blocks human SENP8 cleavage of Nedd8 substrate; Q96LD8; recombinant SENP8, Nedd8 substrate fluorescence; inhibition, % at 20 µM; 360,000 tested, 0.64% active; in the data active = inhibition mostly above about 40%, no sharp cut-off; inactive = mostly below about 27%
Target sequence (Q96LD8 whole entry, looked up): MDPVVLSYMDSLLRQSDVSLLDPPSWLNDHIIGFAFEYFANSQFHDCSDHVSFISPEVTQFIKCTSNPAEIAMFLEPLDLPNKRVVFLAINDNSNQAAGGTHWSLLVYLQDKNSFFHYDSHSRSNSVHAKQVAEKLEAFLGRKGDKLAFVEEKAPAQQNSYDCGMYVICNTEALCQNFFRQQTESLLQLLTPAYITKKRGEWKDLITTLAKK
SENP6 inh – blocks the human protease SENP6 | Q9GZR1 | Recombinant SENP6 catalytic domain, aminoluciferin luminescence | inhibition, % at 10 µM | 330,000 tested, 1.8% active | AID 2599;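 active = inhibition above about 50% at the single tested dose, limit read from the data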
SENP8 block-2 – blocks the human protease SENP8; inhibition, % at 10 µM; purified SENP8, Z-RLRGG-aminoluciferin cleavage, luminescence; AID 2540; 330,000 tested, 1.2% active; in the data active = inhibition above about 50%
SENP8 confirm – confirmation of human SENP8 protease inhibitors; Recombinant SENP8, Z-RLRGG-aminoluciferin luminescence, 60 min; inhibition, % at 12.5 µM; 6,200 tested, 40% active; shares compounds with SENP7 inh;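 active = mean inhibition across replicates above about 50%, limit read from the data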
SENP6 confirm – human SENP6 inhibition, confirmed. AID 488915. recombinant SENP6, Z-RLRGG-aminoluciferin luminescence. shares compounds with SENP7 inh. inhibition, % at 12.5 µM. 6,200 tested, 58% active
SENP7 confirm – human SENP7 inhibition, confirmed; shares compounds with SENP7 inh; recombinant SENP7, Z-RLRGG-aminoluciferin luminescence, 40 min; inhibition, % at 12.5 µM; 6,200 tested, 69% active
Casp3 select – inhibits human caspase-3 in SENP selectivity test; shares compounds with SENP7 inh; purified caspase-3, Z-DEVD-aminoluciferin luminescence, 60 min; inhibition, % at 12.5 µM; 6,200 tested, 60% active; AID 488918;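 active = mean inhibition above about 50%, limit read from the data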
Luc interf – interferes with luciferase luminescence in SENP counter-screen. Pre-incubated SENP8/Z-RLRGG-aminoluciferin, luciferase luminescence interference. AID 488919. 6,200 tested, 39% active. shares compounds with SENP7 inh. inhibition, % at 12.5 µM;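 active = mean inhibition above about 50% when retested at one dose, limit read from the data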
Each line names hits and unclear results; the compound was inactive in the other large screens (follow-up assays come after a bar, where shown).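 The calls were made as follows, unless noted: active = mean inhibition above about 50% in the one-dose retest (limit read from the data); inactive = the rest.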

O=C(COC(=O)c1cc(=O)[nH]c2ccccc12)NC(=O)c1ccccc1	none
Cc1cccn2cc(-c3c[nH]c4ccccc34)nc12	none
FC(F)Oc1ccc(C2N=C(c3ccccc3)NO2)cc1 (stereo not given)	SENP6 inh 62, SENP8 block-2 54 | SENP8 confirm inactive | SENP6 confirm inactive | SENP7 confirm inactive | Casp3 select inactive | Luc interf inactive
O=C(Nc1ccccc1)O/N=C/c1ccc(F)cc1	SENP7 inh 59.0, SENP6 inh 67.7 | SENP8 confirm 67.1 | SENP6 confirm 64.6 | SENP7 confirm 89.1 | Casp3 select 74.6 | Luc interf inactive
Cc1c(C(C)(C)C)s/c(=N/S(=O)(=O)c2ccccc2)n1C	none
CCOC(=O)c1cc(-c2cc3ccccc3o2)n[nH]1	SENP7 inh 54, SENP6 inh 72 | SENP8 confirm 63 | SENP6 confirm 61 | SENP7 confirm 81 | Casp3 select inactive | Luc interf inactive
Nn1c(SCC(=O)Nc2ccccc2F)nnc1-c1cccs1	none
O=C(NC1CC1)c1cccc(NC(=O)C2CCN(S(=O)(=O)c3ccccc3C(F)(F)F)CC2)c1	none (no result: SENP7 inh, SENP6 inh, SENP8 block-2)
Cn1c(C(=O)NN)cc2cc(Oc3ccccc3)ccc21	none
COc1cc(CNC(=O)C2CC2)ccc1OCc1ccccc1	SENP6 inh 54.7 | SENP8 confirm inactive | SENP6 confirm inactive | SENP7 confirm 77.6 | Casp3 select 75.8 | Luc interf inactive
COc1ccc(C(=O)O/N=C(\N)c2ccc(OC)c(OC)c2)cc1	SENP7 inh 81, SENP6 inh 64 | SENP8 confirm inactive | SENP6 confirm inactive | SENP7 confirm 61 | Casp3 select inactive | Luc interf inactive
O=C(/C=C/c1cccc(F)c1)OCC(=O)N1CCCc2ccccc21	none
O=C1C(Nc2cccc(O)c2)=C(N2CCCCC2)C(=O)c2ccccc21	SENP8 block-1 76, SENP6 inh 81, SENP8 block-2 63 | SENP8 confirm 57 | SENP6 confirm 77 | SENP7 confirm inactive | Casp3 select 94 | Luc interf inactive
COc1ccc2nc3ccccc3nc2c1NC(=O)c1ccc(Cl)cc1	none
CC(=O)c1sc(NC(=O)c2ccc(Cl)cc2)nc1C	SENP7 inh 72 | SENP8 confirm inactive | SENP6 confirm inactive | SENP7 confirm inactive | Casp3 select inactive | Luc interf inactive
Cc1cccc(/C=N\N=C\c2cccc(C)c2)c1	SENP7 inh 51, SENP6 inh 63 | SENP8 confirm inactive | SENP6 confirm 54 | SENP7 confirm 81 | Casp3 select inactive | Luc interf inactive
CCOC(=O)C1(CC2CCCCO2)CCN(Cc2nc(C(C)C)cs2)CC1 (stereo not given)	none
Fc1ccc(OCc2nc3ccccc3s2)cc1	SENP7 inh 93.7, SENP6 inh 97.2, SENP8 block-2 90.3 | SENP8 confirm 82.4 | SENP6 confirm 92.4 | SENP7 confirm 101.7 | Casp3 select 90.3 | Luc interf 78.9
O=C(O)c1ccccc1CSc1nc2ccccc2[nH]1	SENP6 inh 70.4 | SENP8 confirm 72.0 | SENP6 confirm 70.5 | SENP7 confirm 87.1 | Casp3 select 87.7 | Luc interf 75.5
c1ccc(-c2cn3nc(-c4ccccc4)sc3n2)cc1	SENP7 inh 93, SENP8 block-2 85 | SENP8 confirm inactive | SENP6 confirm inactive | SENP7 confirm inactive | Casp3 select inactive | Luc interf inactive
COc1ccc2oc(C(=O)Nc3nc4ccccc4[nH]3)c(C)c2c1	SENP7 inh 93, SENP6 inh 78, SENP8 block-2 58 | SENP8 confirm inactive | SENP6 confirm inactive | SENP7 confirm 95 | Casp3 select 84 | Luc interf 58
Cc1noc(C)c1NC(=O)N(C)C[C@H]1OCc2cnnn2CCCC(=O)N([C@H](C)CO)C[C@H]1C	none (no result: SENP7 inh, SENP6 inh, SENP8 block-2)
Clc1cccc(-c2nc(-c3ccccn3)no2)c1	SENP7 inh 98, SENP6 inh 96, SENP8 block-2 92 | SENP8 confirm 97 | SENP6 confirm 98 | SENP7 confirm 102 | Casp3 select 97 | Luc interf 97
Cc1cc(C)cc(NC(=O)Nc2ccc3c(c2)CCC3)c1	none
COc1ccccc1-n1c(=O)oc2ccc(Cl)cc2c1=O	SENP6 inh 53 | SENP8 confirm 53 | SENP6 confirm 50 | SENP7 confirm 55 | Casp3 select inactive | Luc interf inactive
Cn1cc(Br)c(C(=O)Nc2ncc(Br)s2)n1	SENP7 inh 70.2 | SENP8 confirm inactive | SENP6 confirm inactive | SENP7 confirm inactive | Casp3 select inactive | Luc interf inactive
Fc1cccc(-c2cc3nc4c(c(NCc5ccco5)n3n2)CCCC4)c1	SENP6 inh 85, SENP8 block-2 70 | SENP8 confirm inactive | SENP6 confirm inactive | SENP7 confirm inactive | Casp3 select inactive | Luc interf inactive
O=C(CSc1ncnc2c1cnn2-c1cccc(Cl)c1)NCC1CCCO1 (stereo not given)	SENP6 inh 89, SENP8 block-2 87 | SENP8 confirm inactive | SENP6 confirm inactive | SENP7 confirm inactive | Casp3 select inactive | Luc interf inactive
CCOc1cc2c(C#N)c(N3CCOCC3)nc(N)c2c(N)n1	none
Cc1cc([N+](=O)[O-])ccc1NC(=O)C(C)NC1CCCCC1 (stereo not given)	none
Cc1cc(C)c2[nH]c(O)c(N=NC3=NC(=O)CS3)c2c1	none
O=C(Oc1ccc2ccc(O)cc2c1)c1ccccc1Cl	SENP7 inh 70, SENP6 inh 89, SENP8 block-2 74 | SENP8 confirm inactive | SENP6 confirm 76 | SENP7 confirm 91 | Casp3 select inactive | Luc interf 67
Cc1ccc(O)c(NC(=O)c2cc(-c3ccccc3Cl)on2)c1	SENP7 inh 62.7 | SENP8 confirm inactive | SENP6 confirm inactive | SENP7 confirm inactive | Casp3 select inactive | Luc interf inactive
Cc1cccc(Cl)c1NNC(=O)Nc1c([N+](=O)[O-])c(C)nn1C	none
